A selection: hits, their analogues and other compounds. The true share with any hit is near 5.1%.
RORa activator – RORA (human) activation. P35398. CHO-K1 Gal4-RORA LBD luciferase reporter, luminescence; percent increase over mock-subtracted basal signal. activation, % at 10 µM. 65,000 tested, 1.5% active. AID 560;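 active = activation above the mean of all tested compounds plus 3 SD, cut at about 49% in these data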;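 also: 0% = DMSO-treated RORA cells and 100% = added signal equal to DMSO minus mock-transfected cells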
SF-1 act – SF-1 (human) activation | 65,000 tested, 1.9% active | Q13285 | CHO-K1 Gal4-SF-1 LBD luciferase reporter; % increase over DMSO SF-1-specific signal | activation, % at 10 µM;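 active = activation above the mean activation of all tested compounds plus 3 SD, cut at about 50% in these data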
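material = CHO-K1 cells with Gal4–hSF-1 LBD chimera plus Gal4-driven luciferase | compound = 10 µM single point, 1% DMSO | incubation = 20 h compound exposure at 37 °C after 1 h cell settling | measured by = SteadyLite luciferase luminescence | evaluation = percent activation relative to DMSO median and mock-transfected background | control set = DMSO negative control and −SF1 background wells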
ERa coact pot – ER-alpha (human) coactivator binding potentiation; P03372; TR-FRET ERalpha-LBD/SRC-Cy5 coactivator binding, 2 h; 100 = basal binding, no effect; coactivator binding (% of control), % at 25.6 µM; 86,000 tested, 1.3% active; in the data active = activity above about 200%;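 also: binding measured in presence of low estradiol as agonist stimulus; 0% = peptide alone without receptor and 100% = receptor with peptide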
BAP1 block – inhibitors of human BAP1 deubiquitinase; calls only at 20 µM; recombinant BAP1, Ub-AMC hydrolysis fluorescence kinetic; hits give low values; 72,000 tested, 0.48% active;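 active = activity remaining at or below 50% of control, provided the compound also passes the data quality filters; inactive = the rest, including low values that fail the filters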;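 also: 100% = DMSO wells rate and 0% = substrate alone blank rate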
ERa coact inh – blocks coactivator binding to human estrogen receptor alpha | P03372 | TR-FRET ER-alpha LBD / SRC-1 peptide, estradiol-bound | inhibition, % at 25.6 µM | 86,000 tested, 1.7% active | AID 629; in the data active = inhibition above about 50%;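 also: 0% = receptor plus peptide control and 100% = peptide only without receptor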
ERb SRC1 inh – blocks coactivator binding to human estrogen receptor beta; TR-FRET ER-beta LBD / SRC1-Cy5 peptide binding; receptor agonist-loaded with 1 µM estradiol; inhibition, % at 25.6 µM; AID 633; 86,000 tested, 1.3% active;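 active = compounds whose percent inhibition of the receptor-coactivator binding signal exceeds about 50% in the single-dose screen, limit read from the data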;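 also: 0% = receptor plus peptide wells without compound and 100% = peptide-only wells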
Target sequence (Q92731 whole entry, looked up, the tested form may be a part): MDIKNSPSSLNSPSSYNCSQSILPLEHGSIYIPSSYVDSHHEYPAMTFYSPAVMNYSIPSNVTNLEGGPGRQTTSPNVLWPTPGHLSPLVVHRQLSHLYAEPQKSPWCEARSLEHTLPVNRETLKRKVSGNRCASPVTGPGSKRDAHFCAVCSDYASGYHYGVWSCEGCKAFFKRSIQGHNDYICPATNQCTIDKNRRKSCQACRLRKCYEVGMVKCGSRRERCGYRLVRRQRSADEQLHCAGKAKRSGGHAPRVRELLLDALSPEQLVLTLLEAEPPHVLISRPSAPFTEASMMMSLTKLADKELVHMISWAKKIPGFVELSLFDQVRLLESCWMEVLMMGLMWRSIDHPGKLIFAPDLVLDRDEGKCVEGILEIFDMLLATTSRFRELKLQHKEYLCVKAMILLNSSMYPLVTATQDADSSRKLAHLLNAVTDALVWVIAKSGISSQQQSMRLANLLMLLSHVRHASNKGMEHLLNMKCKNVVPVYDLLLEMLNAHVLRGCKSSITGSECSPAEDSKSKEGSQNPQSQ
Active calls of the source: *; [ ] = dose if it differs, or a comment.

Screening Cc1cnn(C(=S)NCc2ccc(Cl)cc2)c1 returned RORa activator -11, SF-1 act -13, ERa coact pot 91, BAP1 block inactive, ERa coact inh -2 and ERb SRC1 inh -7.
For CCNc1nc(N)nc(Oc2ccc(C(=O)OC)cc2)n1 the results were RORa activator 56*, SF-1 act 44, ERa coact pot 115, BAP1 block inactive, ERa coact inh -31 and ERb SRC1 inh -24.
Screening O=C(Cn1c(=O)n(Cc2ccco2)c(=O)c2c3c(sc21)CCCCC3)c1ccccc1 returned ERa coact pot 67, ERa coact inh 66* and ERb SRC1 inh 47.
Screening CSc1nc2c(c(=O)[nH]1)C(c1cccs1)C1=C(CCCC1=O)N2 (configuration not stated) returned RORa activator -3, SF-1 act 21, ERa coact pot 74, ERa coact inh 44 and ERb SRC1 inh 56*.
COc1ccc(S(=O)(=O)NC(C(C)C)C(C)C)cc1OC was read as RORa activator 7, SF-1 act 20, ERa coact pot 129, BAP1 block inactive, ERa coact inh -4 and ERb SRC1 inh -8.
Screening CCOC(=O)c1[nH]c(C)c(C(=O)Nc2ccccc2C)c1C returned RORa activator 81*, SF-1 act 26, ERa coact pot 110, BAP1 block inactive, ERa coact inh -5 and ERb SRC1 inh -2.
O=C(c1ccc2nc(N3CCOCC3)sc2c1)N1CCCC1 was read as RORa activator 14, SF-1 act 0, ERa coact pot 116, BAP1 block inactive, ERa coact inh -3 and ERb SRC1 inh -10.
`CC(C)(C)OC(=O)N1CCC(c2cc(=O)n3[nH]c(-c4ccc(Cl)cc4)cc3n2)CC1` gave ERa coact pot 251*[fluorescence artefact?], ERa coact inh 31 and ERb SRC1 inh 11.
`CCCn1c(C)nc2c(c1=O)c1nc3ccccc3nc1n2CCC1=CCCCC1` gave RORa activator 38, SF-1 act -4, ERa coact pot 170, ERa coact inh 31 and ERb SRC1 inh 22.
Screening COc1ccc(NC(=O)c2cnc3ccccn3c2=O)cc1OC returned RORa activator 53*, SF-1 act 18, ERa coact pot 101, BAP1 block inactive, ERa coact inh -7 and ERb SRC1 inh -5.
For CC(=O)Nc1nc2ccc(N)cc2s1 the results were BAP1 block inactive.
`COc1cc(C(=O)Nc2nnc(C(C)C)s2)cc(OC)c1OC` gave BAP1 block inactive.
COC(=O)c1c(NC(=O)COc2cc(C)c(Cl)c(C)c2)sc2c1CCC(C)C2 (configuration not stated) was read as BAP1 block inactive.
`CCOC(=O)c1csc(NC(=O)c2ccccc2)n1` gave RORa activator 79*, SF-1 act 63*, ERa coact pot 101, BAP1 block inactive, ERa coact inh 4 and ERb SRC1 inh -3.
Screening CC1CCCN(c2nc3ccsc3c(=O)s2)C1 (configuration not stated) returned RORa activator 60*, SF-1 act 40, ERa coact pot 96, BAP1 block inactive, ERa coact inh -9 and ERb SRC1 inh 3.
`c1ccc(-n2ncc3c(N4CCN(c5ccccn5)CC4)nc(N4CCOCC4)nc32)cc1` gave RORa activator -29, SF-1 act 7, ERa coact pot 220*[fluorescence artefact?], BAP1 block inactive, ERa coact inh 19 and ERb SRC1 inh 7.
Screening Cc1ccc2cc(CCNC(=O)c3ccco3)c(=O)[nH]c2c1 returned RORa activator 77*, SF-1 act 64*, ERa coact pot 105, BAP1 block inactive, ERa coact inh -10 and ERb SRC1 inh -7.
CCOc1ccc2nc(NC(=O)CSc3nc4ccccc4c(=O)n3Cc3ccco3)sc2c1 was read as RORa activator -2, SF-1 act -6, ERa coact pot 138, ERa coact inh 17 and ERb SRC1 inh 53*[fluorescence artefact?].
For Cc1cc(-c2ccco2)c(C#N)c2nc3ccccc3n12 the results were RORa activator 32, SF-1 act 10, ERa coact pot 86, ERa coact inh 81*[fluorescence artefact?] and ERb SRC1 inh 48.
Screening COc1ccc(C(=O)c2sc3nc(N)c(C#N)c(-c4ccc(OC)cc4)c3c2N)cc1 returned BAP1 block inactive.
COc1cc(C2C(C#N)=C(N)Oc3cc(C)n(CC4CCCO4)c(=O)c32)cc2c1OCO2 (configuration not stated) was read as RORa activator 0, SF-1 act 5, ERa coact pot 112, BAP1 block inactive, ERa coact inh -5 and ERb SRC1 inh -10.
`CC1=C(C(=O)OCCC(C)C)C(c2cc3c(cc2Br)OCO3)NC(=O)N1` (configuration not stated) gave BAP1 block inactive.
For Cc1nn(-c2ccccc2)c2sc(C(=O)OCn3nnc4ccccc4c3=O)cc12 the results were RORa activator -5, SF-1 act 7 and BAP1 block active.
CCCOc1ccc(C(=O)Nc2ccc(N(C)C)cc2)cc1 was read as RORa activator 56*, SF-1 act 30, ERa coact pot 89, BAP1 block inactive, ERa coact inh -4 and ERb SRC1 inh 7.
O=C1c2ccc([N+](=O)[O-])cc2C(=O)N1C1C(=O)N(c2ccc(Br)cc2)C1c1ccc2c(c1)OCO2 (configuration not stated) was read as BAP1 block inactive.
`c1ccc(Cn2nnnc2CN2CCN(Cc3ccc4c(c3)OCO4)CC2)cc1` gave RORa activator -11, SF-1 act -1, ERa coact pot 209*, BAP1 block inactive, ERa coact inh 6 and ERb SRC1 inh 0.
Screening CCOCCCNC(=O)c1c[nH]c2ccc(S(=O)(=O)Nc3cccc(OC)c3)cc2c1=O returned RORa activator 2, SF-1 act 5, ERa coact pot 32, BAP1 block inactive, ERa coact inh 53* and ERb SRC1 inh 16.
`Cc1nn(-c2ccccc2)c2sc(C(=O)C(C#N)c3ccccn3)cc12` (configuration not stated) gave RORa activator -21, SF-1 act 26, ERa coact pot 23, BAP1 block inactive, ERa coact inh 79*[fluorescence artefact?] and ERb SRC1 inh 93*[fluorescence artefact?].
For O=C(CSc1nc2sc3c(c2c(=O)n1Cc1ccco1)CCC3)N1CCc2ccccc21 the results were RORa activator -20, SF-1 act 0, ERa coact pot 344*, BAP1 block inactive, ERa coact inh 36 and ERb SRC1 inh 36.
For COC(=O)CSc1nc2c(c(-c3ccc(C)o3)c1C#N)CCCC2 the results were RORa activator -1, SF-1 act -5, ERa coact pot 95, ERa coact inh 1 and ERb SRC1 inh 2.

Source: PubChem BioAssay
